Data published in ChEMBL document CHEMBL3046488, “Synthesis of 3-(4-Bromobenzyl)-5-(aryl methylene)-5H-furan-2-ones and their activity as inhibitors of the photosynthetic electron transport chain” (2007).
Calls of active or inactive are those of the source. No cut-off for these calls is given here.

Columns and labels:
Spinacia oleracea [1] = assay: (§1) In vitro inhibition of basal rate of photosynthetic electron transport (Hill reaction) in active intact chloroplast thylakoid membrane of Spinacia oleracea (spinach) leaves assessed as light-driven ferricyanide reduction at 10 uM measured at 24 degC at 30 secs intervals for 10 min (reference value: 100 +/-3.1%); set-up: scale not given: the % may be the effect or the level left
Spinacia oleracea [2] = assay: as §1, with “at 5” for “at 10”; set-up: scale not given: the % may be the effect or the level left
[3] = tested on: Auxenochlorella protothecoides; assay: In vivo inhibition of photosynthetic activity in intact Auxenochlorella protothecoides ATCC 30411 cells assessed as light-driven oxygen evolution rate at 100 uM measured at 24 degC every 15 sec upto 8 min by polarographic analysis in absence of detergent (reference value: 100 +/-5.9%); type: functional; set-up: scale not given: the % may be the effect or the level left
[4] = tested on: Auxenochlorella protothecoides; assay: In vivo inhibition of photosynthetic activity in intact Auxenochlorella protothecoides ATCC 30411 cells assessed as light-driven oxygen evolution rate at 10 uM measured at 24 degC every 15 sec upto 8 min by polarographic analysis in absence of detergent (reference value: 100 +/-5.9%); type: functional; set-up: scale not given: the % may be the effect or the level left
[5] = tested on: Auxenochlorella protothecoides; assay: In vivo inhibition of photosynthetic activity in intact Auxenochlorella protothecoides ATCC 30411 cells assessed as light-driven oxygen evolution rate at 100 uM measured at 24 degC every 15 sec upto 8 min by polarographic analysis in presence of 0.001% Triton X-100 (reference value: 100 +/-5.1%); type: functional; set-up: scale not given: the % may be the effect or the level left
[6] = tested on: Auxenochlorella protothecoides; assay: In vivo inhibition of photosynthetic activity in intact Auxenochlorella protothecoides ATCC 30411 cells assessed as light-driven oxygen evolution rate at 10 uM measured at 24 degC every 15 sec upto 8 min by polarographic analysis in presence of 0.001% Triton X-100 (reference value: 100 +/-5.1%); type: functional; set-up: scale not given: the % may be the effect or the level left
Spinacia oleracea [7] = assay: (§2) In vitro inhibition of basal rate of photosynthetic electron transport (Hill reaction) in active intact chloroplast thylakoid membrane of Spinacia oleracea (spinach) leaves assessed as inhibition of light-driven ferricyanide reduction at >10 uM measured at 24 degC at 30 secs intervals for 10 min
Spinacia oleracea [8] = assay: In vitro inhibition of uncoupled electron transport in active intact chloroplast thylakoid membrane of Spinacia oleracea (spinach) leaves assessed as light-driven ferricyanide reduction at 10 uM measured at 24 degC at 30 secs intervals for 10 min (reference value: 100 +/-4.1%); set-up: scale not given: the % may be the effect or the level left
Spinacia oleracea [9] = assay: In vitro inhibition of phosphorylating electron transport in active intact chloroplast thylakoid membrane of Spinacia oleracea (spinach) leaves assessed as light-driven ferricyanide reduction at 10 uM measured at 24 degC at 30 secs intervals for 10 min (reference value: 100 +/-3.8%); set-up: scale not given: the % may be the effect or the level left
Spinacia oleracea [10] = assay: as §2, with “10” for “>10”, “min in presence of 0.25 to 1 mM uncoupler, NH4Cl” for “min”
In short: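 A fixed compound concentration was tested in the spinach thylakoid ferricyanide-reduction assay at increasing NH4Cl (uncoupler) levels. Activity is expressed as % of untreated samples containing the same amount of uncoupler, mean ± SE over at least six replications from two independent experiments.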

In the case of O=C1OC(=Cc2ccc(Cl)cc2)C=C1Cc1ccc(Br)cc1, the Activity (Spinacia oleracea [1]) is reported as 89.4% and the Activity (Spinacia oleracea [2]) is reported as 94.1%.

Compound O=C1O/C(=C\c2ccc3c(c2)OCO3)C=C1Cc1ccc(Br)cc1 has an Activity (Spinacia oleracea [1]) of 91% and an Activity (Spinacia oleracea [2]) of 91.1%.

CN(C)C(=O)Nc1ccc(Cl)c(Cl)c1 [DCMU] was tested, and the Activity [3] was 38.5%, the Activity [4] was 49.9% and the Activity [5] was 20.7%. For the same compound, the Activity [6] was 32.2%, the Activity (Spinacia oleracea [1]) was 4.9% and the Activity (Spinacia oleracea [2]) was 6.8%.

For O=C1OC(=Cc2ccccc2)C=C1Cc1ccc(Br)cc1, the Activity [3] was 82.6%, the inhibition (Spinacia oleracea [7]) was “inactive” and the Activity [5] was 74.2%. For the same compound, the Activity (Spinacia oleracea [8]) was 95.6%, the Activity (Spinacia oleracea [9]) was 47.9% and the Activity (Spinacia oleracea [1]) was 42.9%. For the same compound, the inhibition (Spinacia oleracea [10]) was “inactive” and the Activity (Spinacia oleracea [2]) was 54.1%.

O=C1OC(=Cc2ccc(Br)cc2)C=C1Cc1ccc(Br)cc1 gave an Activity (Spinacia oleracea [1]) of 92% and an Activity (Spinacia oleracea [2]) of 95.4%.

Work on CN(C)c1ccc(C=C2C=C(Cc3ccc(Br)cc3)C(=O)O2)c(Cl)c1 yielded an Activity (Spinacia oleracea [1]) of 91% and an Activity (Spinacia oleracea [2]) of 94.7%.

In the case of O=C1OC(=Cc2ccc(F)cc2)C=C1Cc1ccc(Br)cc1, the Activity (Spinacia oleracea [1]) is reported as 68.5% and the Activity (Spinacia oleracea [2]) is reported as 74%.

Compound COc1ccc(OC)c(/C=C2\C=C(Cc3ccc(Br)cc3)C(=O)O2)c1 has an Activity (Spinacia oleracea [1]) of 71% and an Activity (Spinacia oleracea [2]) of 94.1%.

With Cc1cccc(/C=C2\C=C(Cc3ccc(Br)cc3)C(=O)O2)c1 the Activity (Spinacia oleracea [1]) was 69.7% and the Activity (Spinacia oleracea [2]) was 72.8%.

With COc1cc(OC)c(/C=C2\C=C(Cc3ccc(Br)cc3)C(=O)O2)c(OC)c1 the Activity (Spinacia oleracea [1]) was 79.9% and the Activity (Spinacia oleracea [2]) was 84.2%.

With O=C1OC(=Cc2ccc(C(F)(F)F)cc2)C=C1Cc1ccc(Br)cc1 the Activity [3] was 94.5%, the inhibition (Spinacia oleracea [7]) was “inactive” and the Activity [5] was 89.5%. The Activity (Spinacia oleracea [8]) was 79.8%, the Activity (Spinacia oleracea [9]) was 52.1% and the Activity (Spinacia oleracea [1]) was 48.8%. The Activity (Spinacia oleracea [2]) was 71.7%.

O=C1OC(=Cc2cccc([N+](=O)[O-])c2)C=C1Cc1ccc(Br)cc1 gave an Activity (Spinacia oleracea [1]) of 66.9% and an Activity (Spinacia oleracea [2]) of 72.6%.

For N#Cc1ccc(C=C2C=C(Cc3ccc(Br)cc3)C(=O)O2)cc1, the Activity (Spinacia oleracea [1]) was 101% and the Activity (Spinacia oleracea [2]) was 100%.
